Activity calls are given as the source filed them. The rule behind the calls is not given here.
What was measured:
Salmonella typhimurium [1] = test: Antimutagenic activity against Salmonella typhimurium TA1535 assessed as inhibition of NaN3-induced mutation at 500 ug/plate preincubated for 30 mins followed by top agar addition and measured after 48 hrs in presence of liver S9 fraction by Ames test relative to control; assay type: organism-based; conditions: salmonella enterica subsp. enterica serovar typhimurium, s9, 48 h
Salmonella typhimurium [2] = test: Antimutagenic activity against Salmonella typhimurium TA1535 assessed as inhibition of NaN3-induced mutation at 50 ug/plate preincubated for 30 mins followed by top agar addition and measured after 48 hrs in presence of liver S9 fraction by Ames test relative to control; assay type: organism-based; conditions: salmonella enterica subsp. enterica serovar typhimurium, s9, 48 h
[3] = Neurotoxicity in CF-1 mouse at 30 mg/kg, ip measured after 4 hrs by rotarod test; assay type: toxicity, organism-based; conditions: in vivo
How it was run: (§1)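 Mice dosed i.p. were placed on a 1 in. knurled rod turning at 6 rpm. Toxicity was scored as failure to keep balance for at least 1 min, i.e. falling off three or more times. Results are reported as animals showing toxicity / animals tested at each time point.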

[4] = Mutagenicity in Salmonella typhimurium TA100 assessed as mutagenicity index at 50 to 500 ug/plate preincubated for 30 mins followed by top agar addition and measured after 48 hrs in absence of liver S9 fraction by Ames test; assay type: toxicity; conditions: salmonella enterica subsp. enterica serovar typhimurium, s9, 48 h
How it was run: (§2)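 Ames plate incorporation in S. typhimurium TA100 or TA1535, with or without S9. Overnight culture, compound in DMSO (50–500 µg per plate) and buffer or S9 mix preincubated 30 min at 37 °C, then top agar on glucose minimal agar. Incubated 48 h at 37 °C, revertants counted in triplicate. Vehicle negative control; NaN3 (−S9) and 2AA (+S9) positive controls. MI = revertants with compound / negative-control revertants; MI ≥ 2 with dose-response counts as positive.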

Mus musculus [5] = test: Anticonvulsant activity in CF-1 mouse model of subcutaneous pentylenetetrazole-induced seizure assessed as reduction in convulsions at 30 mg/kg, ip measured at 0.5 hrs post dose; assay type: functional, organism-based
How it was run: (§3)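 Mice dosed i.p., then given pentylenetetrazole 85 mg/kg in 0.9% NaCl s.c. into the posterior midline of the neck. Seizures watched for at least 30 min. Scored as protected / tested at 0.5 and 4 h.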

Mus musculus [6] = test: Anticonvulsant activity in CF-1 mouse model of subcutaneous pentylenetetrazole-induced seizure assessed as reduction in convulsions at 30 mg/kg, ip measured at 4 hrs post dose; assay type: functional, organism-based; how it was run: as §3
Salmonella typhimurium [7] = test: Antimutagenic activity against Salmonella typhimurium TA100 assessed as inhibition of NaN3-induced mutation at 250 ug/plate preincubated for 30 mins followed by top agar addition and measured after 48 hrs in presence of liver S9 fraction by Ames test relative to control; assay type: organism-based; conditions: salmonella enterica subsp. enterica serovar typhimurium, s9, 48 h
[8] = Mutagenicity in Salmonella typhimurium TA100 assessed as mutagenicity index at 50 to 500 ug/plate preincubated for 30 mins followed by top agar addition and measured after 48 hrs in presence of liver S9 fraction by Ames test; assay type: toxicity, subcellular; conditions: salmonella enterica subsp. enterica serovar typhimurium, s9, 48 h; how it was run: as §2
Mus musculus [9] = test: Anticonvulsant activity in CF-1 mouse model of subcutaneous pentylenetetrazole-induced seizure assessed as reduction in convulsions at 300 mg/kg, ip measured at 0.5 hrs post dose; assay type: functional, organism-based; how it was run: as §3
[10] = Neurotoxicity in CF-1 mouse at 300 mg/kg, ip measured after 4 hrs by rotarod test; assay type: toxicity, organism-based; conditions: in vivo; how it was run: as §1
Mus musculus [11] = test: Anticonvulsant activity in CF-1 mouse model of subcutaneous pentylenetetrazole-induced seizure assessed as reduction in convulsions at 300 mg/kg, ip measured at 4 hrs post dose; assay type: functional, organism-based; how it was run: as §3
Salmonella typhimurium [12] = test: Antimutagenic activity against Salmonella typhimurium TA1535 assessed as inhibition of NaN3-induced mutation at 250 ug/plate preincubated for 30 mins followed by top agar addition and measured after 48 hrs in presence of liver S9 fraction by Ames test relative to control; assay type: organism-based; conditions: salmonella enterica subsp. enterica serovar typhimurium, s9, 48 h
Mus musculus [13] = test: Anticonvulsant activity in CF-1 mouse model of maximal electroshock-induced seizure assessed as suppression of tonic hind limb extension at 30 mg/kg, ip measured at 0.5 hrs post dose; assay type: functional, organism-based
How it was run: (§4)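 Mice dosed i.p. and given maximal electroshock at 50 mA. Read-out is protection, reported as number protected / number tested at 0.25, 0.5, 1 and 4 h after dosing.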

Mus musculus [14] = test: Anticonvulsant activity in CF-1 mouse model of maximal electroshock-induced seizure assessed as suppression of tonic hind limb extension at 300 mg/kg, ip measured at 0.5 hrs post dose; assay type: functional, organism-based; how it was run: as §4
Mus musculus [15] = test: Anticonvulsant activity in CF-1 mouse model of maximal electroshock-induced seizure assessed as suppression of tonic hind limb extension at 30 mg/kg, ip measured at 4 hrs post dose; assay type: functional, organism-based; how it was run: as §4
Salmonella typhimurium [16] = test: Antimutagenic activity against Salmonella typhimurium TA100 assessed as inhibition of NaN3-induced mutation at 50 ug/plate preincubated for 30 mins followed by top agar addition and measured after 48 hrs in presence of liver S9 fraction by Ames test relative to control; assay type: organism-based; conditions: salmonella enterica subsp. enterica serovar typhimurium, s9, 48 h
Mus musculus [17] = test: Anticonvulsant activity in CF-1 mouse model of subcutaneous pentylenetetrazole-induced seizure assessed as reduction in convulsions at 100 mg/kg, ip measured at 4 hrs post dose; assay type: functional, organism-based; how it was run: as §3
Salmonella typhimurium [18] = test: Antimutagenic activity against Salmonella typhimurium TA1535 assessed as inhibition of NaN3-induced mutation at 100 ug/plate preincubated for 30 mins followed by top agar addition and measured after 48 hrs in presence of liver S9 fraction by Ames test relative to control; assay type: organism-based; conditions: salmonella enterica subsp. enterica serovar typhimurium, s9, 48 h
Mus musculus [19] = test: Anticonvulsant activity in CF-1 mouse model of maximal electroshock-induced seizure assessed as suppression of tonic hind limb extension at 100 mg/kg, ip measured at 4 hrs post dose; assay type: functional, organism-based; how it was run: as §4
[20] = Neurotoxicity in CF-1 mouse at 30 mg/kg, ip measured after 0.5 hrs by rotarod test; assay type: toxicity, organism-based; conditions: in vivo; how it was run: as §1
Salmonella typhimurium [21] = test: Antimutagenic activity against Salmonella typhimurium TA100 assessed as inhibition of NaN3-induced mutation at 500 ug/plate preincubated for 30 mins followed by top agar addition and measured after 48 hrs in presence of liver S9 fraction by Ames test relative to control; assay type: organism-based; conditions: salmonella enterica subsp. enterica serovar typhimurium, s9, 48 h
Mus musculus [22] = test: Anticonvulsant activity in CF-1 mouse model of maximal electroshock-induced seizure assessed as suppression of tonic hind limb extension at 100 mg/kg, ip measured at 0.5 hrs post dose; assay type: functional, organism-based; how it was run: as §4
[23] = Neurotoxicity in CF-1 mouse at 100 mg/kg, ip measured after 4 hrs by rotarod test; assay type: toxicity, organism-based; conditions: in vivo; how it was run: as §1
Salmonella typhimurium [24] = test: Antimutagenic activity against Salmonella typhimurium TA100 assessed as inhibition of NaN3-induced mutation at 100 ug/plate preincubated for 30 mins followed by top agar addition and measured after 48 hrs in presence of liver S9 fraction by Ames test relative to control; assay type: organism-based; conditions: salmonella enterica subsp. enterica serovar typhimurium, s9, 48 h
[25] = Neurotoxicity in CF-1 mouse at 300 mg/kg, ip measured after 0.5 hrs by rotarod test; assay type: toxicity, organism-based; conditions: in vivo; how it was run: as §1
[26] = Mutagenicity in Salmonella typhimurium TA1535 assessed as mutagenicity index at 50 to 500 ug/plate preincubated for 30 mins followed by top agar addition and measured after 48 hrs in absence of liver S9 fraction by Ames test; assay type: toxicity; conditions: salmonella enterica subsp. enterica serovar typhimurium, s9, 48 h; how it was run: as §2
Mus musculus [27] = test: Anticonvulsant activity in CF-1 mouse model of subcutaneous pentylenetetrazole-induced seizure assessed as reduction in convulsions at 100 mg/kg, ip measured at 0.5 hrs post dose; assay type: functional, organism-based; how it was run: as §3
Mus musculus [28] = test: Anticonvulsant activity in CF-1 mouse model of maximal electroshock-induced seizure assessed as suppression of tonic hind limb extension at 300 mg/kg, ip measured at 4 hrs post dose; assay type: functional, organism-based; how it was run: as §4
[29] = Mutagenicity in Salmonella typhimurium TA1535 assessed as mutagenicity index at 50 to 500 ug/plate preincubated for 30 mins followed by top agar addition and measured after 48 hrs in presence of liver S9 fraction by Ames test; assay type: toxicity, subcellular; conditions: salmonella enterica subsp. enterica serovar typhimurium, s9, 48 h; how it was run: as §2
[30] = Neurotoxicity in Sprague-Dawley rat at 30 mg/kg, po measured after 1 hr by rotarod test; assay type: toxicity, organism-based; conditions: in vivo
How it was run: (§5)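 Rat neurotoxicity after i.p. or p.o. dosing was scored as animals impaired / animals tested at each time point. For p.o. dosing, TD50 was obtained by probit analysis.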

[31] = Neurotoxicity in CF-1 mouse at 100 mg/kg, ip measured after 1 hr by rotarod test; assay type: toxicity, organism-based; conditions: in vivo; how it was run: as §1
Rattus norvegicus [32] = test: Anticonvulsant activity in Sprague-Dawley rat model of maximal electroshock-induced seizure assessed as suppression of tonic hind limb extension at 30 mg/kg, po measured at 2 hrs post dose; assay type: functional, organism-based
How it was run: (§6)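 Rats given 30 mg/kg p.o. and tested by maximal electroshock at 150 mA. Scored as number protected / number tested (4 per group) at 0.25, 0.5, 1, 2 and 4 h after dosing.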

[33] = Neurotoxicity in Sprague-Dawley rat at 30 mg/kg, po measured after 2 hrs by rotarod test; assay type: toxicity, organism-based; conditions: in vivo; how it was run: as §5
Mus musculus [34] = test: Anticonvulsant activity in CF-1 mouse model of maximal electroshock-induced seizure assessed as suppression of tonic hind limb extension at 100 mg/kg, ip measured at 1 hr post dose; assay type: functional, organism-based; how it was run: as §4
Rattus norvegicus [35] = test: Anticonvulsant activity in Sprague-Dawley rat model of maximal electroshock-induced seizure assessed as suppression of tonic hind limb extension at 30 mg/kg, po measured at 1 hr post dose; assay type: functional, organism-based; how it was run: as §6
[36] = Neurotoxicity in Sprague-Dawley rat at 30 mg/kg, po measured after 4 hrs by rotarod test; assay type: toxicity, organism-based; conditions: in vivo; how it was run: as §5
[37] = Neurotoxicity in Sprague-Dawley rat at 30 mg/kg, po measured after 0.25 hrs by rotarod test; assay type: toxicity, organism-based; conditions: in vivo; how it was run: as §5
[38] = Neurotoxicity in Sprague-Dawley rat at 30 mg/kg, po measured after 0.5 hrs by rotarod test; assay type: toxicity, organism-based; conditions: in vivo; how it was run: as §5

Row | SMILES | Activity [3] | Activity (Mus musculus [5]) | Activity (Mus musculus [6]) | Activity (Mus musculus [9]) | Activity [10] | Activity (Mus musculus [11]) | Activity (Mus musculus [13]) | Activity (Mus musculus [14]) | Activity (Mus musculus [15]) | Activity (Mus musculus [17]) | Activity (Mus musculus [19]) | Activity [20] | Activity (Mus musculus [22]) | Activity [25] | Activity (Mus musculus [27]) | Activity (Mus musculus [28]) | further results
1 | Cc1cccc(C)c1OCC(=O)NCC(O)c1ccccc1 (centres undefined) | Non-Toxic | inactive | inactive | inactive | Non-Toxic | inactive | inactive | inactive | inactive | inactive | inactive | Non-Toxic | inactive | Non-Toxic | inactive | inactive | inhibition (INH) (Salmonella typhimurium [1]): 13%; inhibition (INH) (Salmonella typhimurium [2]): 58%; Activity index [4]: 0.7 to 1.7; inhibition (INH) (Salmonella typhimurium [7]): 51%; Activity index [8]: 0.7 to 1.7; inhibition (INH) (Salmonella typhimurium [12]): 35%; inhibition (INH) (Salmonella typhimurium [16]): 17%; inhibition (INH) (Salmonella typhimurium [18]): 45%; inhibition (INH) (Salmonella typhimurium [21]): 41%; Activity [23]: Non-Toxic; inhibition (INH) (Salmonella typhimurium [24]): 45%; Activity index [26]: 0.7 to 1.7; Activity index [29]: 0.7 to 1.7
2 | Cc1cccc(C)c1OCC(=O)NC(C)CO (centres undefined) | Non-Toxic | inactive | inactive | inactive | Non-Toxic | inactive | inactive | Active | inactive | inactive | inactive | Non-Toxic | inactive | Toxic | inactive | inactive | Activity [30]: Non-Toxic; Activity [31]: Non-Toxic; Activity (Rattus norvegicus [32]): inactive; Activity [33]: Non-Toxic; Activity (Mus musculus [34]): inactive; Activity (Rattus norvegicus [35]): inactive; Activity [36]: Non-Toxic; Activity [37]: Non-Toxic; Activity [38]: Non-Toxic

— ChEMBL document CHEMBL4368872, “Synthesis and anticonvulsant activity of phenoxyacetyl derivatives of amines, including aminoalkanols and amino acids” (Medchemcomm, 2018)
